Laboratory results taken from ChEMBL document CHEMBL1138952 (Bioorg Med Chem Lett, 2006).

Key:
Coagulation factor X [1] = molecular target: Coagulation factor X (Homo sapiens, UniProt P00742); experiment: Binding affinity to human f10a
[2] = Activity in human plasma by aPTT assay; format: functional
[3] = (§1) Volume of distribution in dog at 0.5 mg/kg, iv and 0.2 mg/kg, po; format: ADME, organism-based, Canis lupus familiaris; conditions: in vivo, read-out: Vdss
Procedure, shortened: (§2)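 Dogs received the compounds as TFA salts in a cassette (N-in-1) format, 0.5 mg/kg intravenously and 0.2 mg/kg orally (n = 2), and pharmacokinetic profiles were determined.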

[4] = Apparent permeability in Caco-2 cells; format: ADME, cell-based; conditions: human
[5] = Oral bioavailability in dog at 0.5 mg/kg, iv and 0.2 mg/kg, po; format: ADME, organism-based, Canis lupus familiaris; conditions: in vivo; procedure, shortened: as §2
[6] = (§3) Half life in dog at 0.5 mg/kg, iv and 0.2 mg/kg, po; format: ADME, organism-based, Canis lupus familiaris; conditions: in vivo; procedure, shortened: as §2
[7] = Clearance in dog at 0.5 mg/kg, iv and 0.2 mg/kg, po; format: ADME, organism-based, Canis lupus familiaris; conditions: in vivo
[8] = molecular target: T1, Coagulation factor VII/tissue factor (Homo sapiens) (UniProt P08709+P13726); experiment: Activity in human plasma by PT assay; format: functional, cell-free
Procedure, shortened: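 In vitro clotting assays (PT, aPTT) were run in human plasma.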

[9] = molecular target: T1, Coagulation factor VII/tissue factor (Homo sapiens); experiment: Activity in rabbit plasma by PT assay; format: functional, cell-free; conditions: Oryctolagus cuniculus, target entry is the homologue from another species
Trypsin = Trypsin (Homo sapiens, UniProt P07477+P07478+P35030); experiment: Binding affinity to trypsin; format: protein assay
Chymotrypsinogen B = Chymotrypsinogen B (Homo sapiens, UniProt P17538); experiment: Binding affinity to chymotrypsin
Coagulation factor VII = molecular target: T2, Coagulation factor VII (Homo sapiens, UniProt P08709); experiment: Binding affinity to f7a
T2 sequence (P08709 whole entry): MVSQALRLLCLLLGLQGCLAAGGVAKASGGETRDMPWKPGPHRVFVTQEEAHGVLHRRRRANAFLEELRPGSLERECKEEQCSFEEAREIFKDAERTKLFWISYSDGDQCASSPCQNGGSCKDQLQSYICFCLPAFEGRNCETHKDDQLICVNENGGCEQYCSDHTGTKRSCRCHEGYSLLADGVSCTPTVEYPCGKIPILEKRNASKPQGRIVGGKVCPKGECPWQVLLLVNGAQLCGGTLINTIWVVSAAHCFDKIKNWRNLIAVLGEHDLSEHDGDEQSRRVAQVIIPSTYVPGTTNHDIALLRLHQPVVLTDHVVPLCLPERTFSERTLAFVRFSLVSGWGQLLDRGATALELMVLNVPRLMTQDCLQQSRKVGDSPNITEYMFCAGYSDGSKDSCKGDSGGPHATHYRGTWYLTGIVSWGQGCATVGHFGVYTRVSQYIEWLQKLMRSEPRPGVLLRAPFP

Prothrombin = Prothrombin (Homo sapiens, UniProt P00734); experiment: Binding affinity to thrombin
Coagulation factor IX = Coagulation factor IX (Homo sapiens, UniProt P00740); experiment: Binding affinity to f9a
Plasminogen = Plasminogen (Homo sapiens, UniProt P00747); experiment: Binding affinity to plasmin
[10] = molecular target: Tissue-type plasminogen activator (Homo sapiens, UniProt P00750); experiment: Binding affinity to tPA
[11] = molecular target: Urokinase-type plasminogen activator (Homo sapiens, UniProt P00749); experiment: Binding affinity to urokinase
[12] = molecular target: Vitamin K-dependent protein C (Homo sapiens, UniProt P04070); experiment: Binding affinity to aPC
[13] = Protein binding in rabbit; format: ADME, Oryctolagus cuniculus; conditions: plasma, read-out: PPB (converted)
Oryctolagus cuniculus [14] = experiment: Inhibition of thrombus formation in rabbit arterio-venous shunt model at 4.6 umol/kg/h, iv; format: functional, organism-based
Coagulation factor X [15] = molecular target: T3, Coagulation factor X (Oryctolagus cuniculus, UniProt O19045); experiment: Binding affinity to rabbit f10a
T3 sequence (O19045 whole entry): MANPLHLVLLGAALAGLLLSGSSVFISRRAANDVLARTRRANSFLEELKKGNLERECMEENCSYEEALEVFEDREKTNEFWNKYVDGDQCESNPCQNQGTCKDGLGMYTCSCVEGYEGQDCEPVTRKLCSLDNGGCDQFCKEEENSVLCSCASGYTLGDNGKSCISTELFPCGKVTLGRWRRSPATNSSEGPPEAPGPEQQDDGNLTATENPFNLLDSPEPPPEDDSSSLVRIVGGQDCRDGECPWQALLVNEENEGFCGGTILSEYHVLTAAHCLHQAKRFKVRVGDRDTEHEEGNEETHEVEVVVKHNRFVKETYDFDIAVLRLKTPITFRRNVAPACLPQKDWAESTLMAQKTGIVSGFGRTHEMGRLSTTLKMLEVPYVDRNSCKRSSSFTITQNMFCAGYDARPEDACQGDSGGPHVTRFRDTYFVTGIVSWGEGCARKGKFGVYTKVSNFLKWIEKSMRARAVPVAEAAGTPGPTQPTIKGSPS

Oryctolagus cuniculus [16] = experiment: Inhibition of thrombus formation in iv dosed rabbit arterio-venous shunt model; format: functional, organism-based
Canis familiaris [17] = experiment: as §1; format: ADME, organism-based, Canis lupus familiaris; conditions: in vivo; procedure, shortened: as §2
Canis familiaris [18] = experiment: as §3; format: ADME, organism-based, Canis lupus familiaris; conditions: in vivo; procedure, shortened: as §2

Vitamin K-dependent protein C, sequence (P04070 43-197 limits assumed): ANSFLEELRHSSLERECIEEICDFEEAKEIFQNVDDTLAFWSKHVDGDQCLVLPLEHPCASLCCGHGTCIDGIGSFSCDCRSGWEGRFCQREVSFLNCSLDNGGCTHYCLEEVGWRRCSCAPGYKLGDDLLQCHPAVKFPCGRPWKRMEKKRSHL
Vitamin K-dependent protein C, sequence (P04070 212-461 limits assumed): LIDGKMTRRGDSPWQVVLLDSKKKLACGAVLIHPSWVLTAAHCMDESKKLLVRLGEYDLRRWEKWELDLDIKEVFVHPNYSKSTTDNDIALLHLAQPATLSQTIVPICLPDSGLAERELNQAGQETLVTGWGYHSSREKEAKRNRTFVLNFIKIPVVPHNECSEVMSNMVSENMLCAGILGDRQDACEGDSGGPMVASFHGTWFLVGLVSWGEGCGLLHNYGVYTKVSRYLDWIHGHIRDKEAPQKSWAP
Tissue-type plasminogen activator, sequence (P00750 whole entry): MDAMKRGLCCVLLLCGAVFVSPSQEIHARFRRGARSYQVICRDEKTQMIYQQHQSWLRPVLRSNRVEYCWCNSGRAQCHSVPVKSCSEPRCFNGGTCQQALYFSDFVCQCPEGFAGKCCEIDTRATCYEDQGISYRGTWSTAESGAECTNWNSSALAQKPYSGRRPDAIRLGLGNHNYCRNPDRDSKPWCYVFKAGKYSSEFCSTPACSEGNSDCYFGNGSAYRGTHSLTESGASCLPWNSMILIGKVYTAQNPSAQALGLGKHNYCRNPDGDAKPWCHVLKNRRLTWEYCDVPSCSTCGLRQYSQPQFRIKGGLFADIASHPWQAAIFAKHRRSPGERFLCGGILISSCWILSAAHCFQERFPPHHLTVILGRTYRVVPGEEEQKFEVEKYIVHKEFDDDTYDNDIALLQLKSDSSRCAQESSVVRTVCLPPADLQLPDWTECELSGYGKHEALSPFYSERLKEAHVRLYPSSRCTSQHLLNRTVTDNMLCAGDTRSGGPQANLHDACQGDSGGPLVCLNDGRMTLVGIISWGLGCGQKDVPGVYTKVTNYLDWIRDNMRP
Coagulation factor X (Homo sapiens, UniProt P00742), sequence (P00742 41-179 limits assumed): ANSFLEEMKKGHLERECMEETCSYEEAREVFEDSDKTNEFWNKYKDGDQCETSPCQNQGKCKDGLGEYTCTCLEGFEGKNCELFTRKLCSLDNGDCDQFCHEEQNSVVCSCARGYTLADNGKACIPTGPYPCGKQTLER
Coagulation factor X (Homo sapiens, UniProt P00742), sequence (P00742 235-488 limits assumed): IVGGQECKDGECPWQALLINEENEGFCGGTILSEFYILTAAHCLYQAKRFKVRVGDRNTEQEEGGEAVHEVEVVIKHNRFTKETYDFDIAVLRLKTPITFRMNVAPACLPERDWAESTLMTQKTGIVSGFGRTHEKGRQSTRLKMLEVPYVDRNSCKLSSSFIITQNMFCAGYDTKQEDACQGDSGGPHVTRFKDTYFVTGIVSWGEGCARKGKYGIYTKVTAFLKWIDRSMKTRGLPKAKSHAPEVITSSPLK
Coagulation factor IX, sequence (P00740 47-191 limits assumed): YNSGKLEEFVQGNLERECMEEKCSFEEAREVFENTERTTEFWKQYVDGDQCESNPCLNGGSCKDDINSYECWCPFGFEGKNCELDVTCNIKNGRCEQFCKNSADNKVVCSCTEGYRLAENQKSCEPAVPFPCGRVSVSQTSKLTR
Coagulation factor IX, sequence (P00740 227-461 limits assumed): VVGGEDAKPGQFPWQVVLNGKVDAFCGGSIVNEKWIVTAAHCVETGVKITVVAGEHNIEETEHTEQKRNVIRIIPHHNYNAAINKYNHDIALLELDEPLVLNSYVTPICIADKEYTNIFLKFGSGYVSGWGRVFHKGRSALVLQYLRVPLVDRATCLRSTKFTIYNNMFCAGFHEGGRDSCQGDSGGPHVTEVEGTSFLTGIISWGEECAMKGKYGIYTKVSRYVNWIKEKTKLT
Chymotrypsinogen B, sequence (P17538 34-164 limits assumed, other chains not shown): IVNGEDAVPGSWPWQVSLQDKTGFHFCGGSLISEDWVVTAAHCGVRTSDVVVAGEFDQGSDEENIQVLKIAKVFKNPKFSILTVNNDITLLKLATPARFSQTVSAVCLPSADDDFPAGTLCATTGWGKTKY
Chymotrypsinogen B, sequence (P17538 167-263 limits assumed, other chains not shown): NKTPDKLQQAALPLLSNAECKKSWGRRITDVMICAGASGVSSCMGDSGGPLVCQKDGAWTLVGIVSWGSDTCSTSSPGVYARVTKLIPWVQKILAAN
Plasminogen, sequence (P00747 97-580 limits assumed): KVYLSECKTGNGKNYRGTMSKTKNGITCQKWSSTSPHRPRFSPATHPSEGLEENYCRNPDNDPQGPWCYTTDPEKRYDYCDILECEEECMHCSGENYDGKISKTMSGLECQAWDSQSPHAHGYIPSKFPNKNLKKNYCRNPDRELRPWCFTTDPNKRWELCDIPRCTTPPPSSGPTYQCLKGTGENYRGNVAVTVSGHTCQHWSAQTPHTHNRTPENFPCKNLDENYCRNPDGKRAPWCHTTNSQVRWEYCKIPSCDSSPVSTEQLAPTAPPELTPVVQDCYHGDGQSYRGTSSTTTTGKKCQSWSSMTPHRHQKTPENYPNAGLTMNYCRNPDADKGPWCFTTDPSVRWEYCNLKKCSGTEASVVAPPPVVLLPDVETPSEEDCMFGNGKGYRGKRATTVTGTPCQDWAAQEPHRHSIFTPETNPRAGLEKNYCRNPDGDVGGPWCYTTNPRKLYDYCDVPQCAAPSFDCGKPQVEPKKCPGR
Plasminogen, sequence (P00747 581-810 limits assumed): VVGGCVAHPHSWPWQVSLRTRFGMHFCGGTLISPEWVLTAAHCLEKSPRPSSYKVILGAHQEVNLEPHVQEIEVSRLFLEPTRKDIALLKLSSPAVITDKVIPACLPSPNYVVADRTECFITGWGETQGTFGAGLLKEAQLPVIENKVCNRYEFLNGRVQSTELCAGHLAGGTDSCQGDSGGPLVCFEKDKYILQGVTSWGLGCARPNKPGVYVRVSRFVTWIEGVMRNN

In the case of `COC(=O)c1nn(-c2ccc(OC)cc2)c2c(=O)n(-c3ccc(-c4ccccc4S(N)(=O)=O)cc3)cnc12`, the Ki (Coagulation factor X [1]) is reported as 2.8 nM and the 2aPTT [2] is reported as 7.1 µM.
For `COC(=O)c1nn(-c2ccc(OC)cc2)c2c(=O)n(-c3ccc(-c4ccccc4S(N)(=O)=O)cc3F)cnc12`, the Ki (Coagulation factor X [1]) was 1.8 nM.
For `COc1ccc(-n2nc(Cn3ccnc3)c3nc(C)n(-c4ccc(-c5ccccc5CN5CCCC5)cc4)c(=O)c32)cc1`, the Ki (Coagulation factor X [1]) was 2.1 nM.
`COc1ccc(-n2nc(C(N)=O)c3ncn(-c4ccc(-c5ccccc5CN5CCCC5)cc4)c(=O)c32)cc1.O=C(O)C(F)(F)F` gave a Vd [3] of 3.9 L/kg, a Papp [4] of 12 ×10⁻⁶ cm/s and a bioavailability [5] of 94%. It also gave a half-life [6] of 324 min and a clearance [7] of 9.17 mL/min/kg.
`CCOC(=O)c1nn(-c2ccc(OC)cc2)c2c(=O)n(-c3ccc(-c4ccccc4CN4CCCC4)cc3F)cnc12` showed a Ki (Coagulation factor X [1]) of 3.6 nM.
`COc1ccc(-n2nc(C(N)=O)c3ncn(-c4ccc(-c5ccccc5CN5CCCC5)cc4)c(=O)c32)cc1` [listing 1 of 2 here] gave a 2PT [8] of 2.2 µM and a 2PT [9] of 1.8 µM.
In the case of `COc1ccc(-n2nc(C(N)=O)c3ncn(-c4ccc(-c5ccccc5CN5CCCC5)cc4F)c(=O)c32)cc1` [listing 1 of 2 here], the 2PT [8] is reported as 3.4 µM and the 2PT [9] is reported as 1.6 µM.
Molecule `COc1ccc(-n2nc(C#N)c3ncn(-c4ccc(-c5ccccc5CN5CCCC5)cc4)c(=O)c32)cc1.O=C(O)C(F)(F)F` has a Vd [3] of 75 L/kg, a Papp [4] of 3.1 ×10⁻⁶ cm/s and a bioavailability [5] of 77%. For the same molecule, the half-life [6] was 498 min and the clearance [7] was 113 mL/min/kg.
For `COc1ccc(-n2nc(C#N)c3ncn(-c4ccc(-c5ccccc5CN5CCCC5)cc4)c(=O)c32)cc1`, the Ki (Trypsin) was > 2500 nM, the Ki (Coagulation factor X [1]) was 1.7 nM and the Ki (Chymotrypsinogen B) was 2030 nM. For the same molecule, the Ki (Coagulation factor VII) was > 15 µM, the Ki (Prothrombin) was 1100 nM and the Ki (Coagulation factor IX) was > 15 µM. For the same molecule, the Ki (Plasminogen) was > 15 µM, the Ki [10] was > 33 µM and the Ki [11] was > 13 µM. It also gave a Ki [12] of 48.7 µM.
With `COc1ccc(-n2nc(C(F)(F)F)c3c(C)nn(-c4ccc(-c5ccccc5S(N)(=O)=O)cc4)c(=O)c32)cc1` the Ki (Coagulation factor X [1]) was 2.8 nM.
In the case of `COc1ccc(-n2nc(C#N)c3ncn(-c4ccc(-c5ccccc5CN(C)C)cc4)c(=O)c32)cc1`, the Ki (Coagulation factor X [1]) is reported as 2.1 nM.
In the case of `COc1ccc(-n2nc(C#N)c(N)c2C(=O)Nc2ccc(-c3ccccc3S(C)(=O)=O)cc2F)cc1`, the Ki (Coagulation factor X [1]) is reported as 8.4 nM.
For `COc1ccc(-n2nc(C(N)=O)c3ncn(-c4ccc(-c5ccccc5S(N)(=O)=O)cc4)c(=O)c32)cc1`, the Ki (Coagulation factor X [1]) was 1.7 nM and the 2aPTT [2] was 8.7 µM.
With `COc1ccc(-n2nc(C(N)=O)c3ncn(-c4ccc(-c5ccccc5CN5CCCC5)cc4F)c(=O)c32)cc1` [listing 2 of 2 here] the fraction unbound [13] was 0.15, the Ki (Trypsin) was > 2500 nM and the Ki (Coagulation factor X [1]) was 0.74 nM. The Ki (Chymotrypsinogen B) was 530 nM, the Ki (Coagulation factor VII) was > 15 µM and the Ki (Prothrombin) was 1800 nM. For the same molecule, the IC50 (Oryctolagus cuniculus [14]) was > 1000 nM, the inhibition in vivo at 4.6 µmol/kg/h (Oryctolagus cuniculus [14]; iv) was 33% and the Ki (Coagulation factor IX) was > 15 µM. For the same molecule, the Ki (Plasminogen) was > 15 µM, the Ki (Coagulation factor X [15]) was 1.2 nM and the 2aPTT [2] was 3.9 µM. For the same molecule, the Ki [10] was > 33 µM, the Ki [11] was > 13 µM and the Ki [12] was > 76 µM.
Molecule `COc1ccc(-n2nc(Cn3ncnn3)c3nc(C)n(-c4ccc(-c5ccccc5CN5CCCC5)cc4)c(=O)c32)cc1` has a Ki (Coagulation factor X [1]) of 1.9 nM, a 2PT [8] of 6.5 µM and a 2aPTT [2] of 20.1 µM.
Molecule `COc1ccc(-n2nc(C#N)c3[nH]c(=O)n(-c4ccc(-c5ccccc5S(C)(=O)=O)cc4F)c(=O)c32)cc1` has a Ki (Coagulation factor X [1]) of 3 nM and a 2aPTT [2] of 197 µM.
With `COc1ccc(-n2nc(C(N)=O)c3ncn(-c4ccc(-c5ccccc5CN5CC[C@@H](O)C5)cc4)c(=O)c32)cc1` the Ki (Coagulation factor X [1]) was 1.5 nM, the 2PT [8] was 3.6 µM and the 2aPTT [2] was 5 µM.
For `COc1ccc(-n2nc(Cn3cnnn3)c3nc(C)n(-c4ccc(-c5ccccc5CN5CCCC5)cc4)c(=O)c32)cc1`, the Ki (Coagulation factor X [1]) was 1.4 nM.
For `CCOC(=O)c1nn(-c2ccc(OC)cc2)c2c(=O)n(-c3ccc(-c4ccccc4CO)cc3)cnc12`, the Ki (Coagulation factor X [1]) was 45 nM.
With `COc1ccc(-n2nc(C#N)c3ncn(-c4ccc(-c5ccccc5S(N)(=O)=O)cc4)c(=O)c32)cc1` the Ki (Coagulation factor X [1]) was 1.9 nM and the 2aPTT [2] was 5.8 µM.
Work on `COc1ccc(-n2nc(C(=O)O)c3ncn(-c4ccc(-c5ccccc5S(N)(=O)=O)cc4)c(=O)c32)cc1` yielded a Ki (Coagulation factor X [1]) of 38 nM.
With `COc1ccc(-n2nc(C(N)=O)c3ncn(-c4ccc(-c5ccccc5CN5CCCC5)cc4)c(=O)c32)cc1` [listing 2 of 2 here] the fraction unbound [13] was 0.23, the Ki (Trypsin) was > 4200 nM and the ID50 (Oryctolagus cuniculus [16]) was 5.5 µmol/kg/h. The IC50 (Oryctolagus cuniculus [16]; Oryctolagus cuniculus) was 1200 nM, the Ki (Chymotrypsinogen B) was 7930 nM and the Ki (Coagulation factor VII) was > 15 µM. The Ki (Prothrombin) was 1600 nM, the Ki (Coagulation factor IX) was > 41 µM and the Ki (Plasminogen) was > 15 µM. The Ki (Coagulation factor X [15]) was 1 nM, the 2aPTT [2] was 4 µM and the Ki [10] was > 33 µM. The Ki [11] was > 13 µM and the Ki [12] was > 76 µM.
In the case of `COc1ccc(-n2nc(C(N)=O)c3ncn(-c4ccc(-c5ccccc5CN5CCCC5)cc4F)c(=O)c32)cc1.O=C(O)C(F)(F)F`, the Vd [3] is reported as 4.9 L/kg, the Papp [4] is reported as 15 ×10⁻⁶ cm/s and the bioavailability [5] is reported as 96%. For the same molecule, the half-life [6] was 306 min and the clearance [7] was 12.7 mL/min/kg.
`CCOC(=O)c1nn(-c2ccc(OC)cc2)c2c(=O)n(-c3ccc(-c4ccccc4CN4CCCC4)cc3)cnc12` showed a Ki (Coagulation factor X [1]) of 3.8 nM and a 2aPTT [2] of 1.8 µM.
In the case of `COc1ccc(-n2nc(CN)c3ncn(-c4ccc(-c5ccccc5S(N)(=O)=O)cc4)c(=O)c32)cc1`, the Ki (Coagulation factor X [1]) is reported as 22 nM.
Work on `COc1ccc(-n2nc(C(F)(F)F)c3c(C)nn(-c4ccc(-c5ccccc5CN5CCCC5)cc4)c(=O)c32)cc1` yielded a Ki (Coagulation factor X [1]) of 2.8 nM, a 2PT [8] of 62 µM and a 2aPTT [2] of 53 µM.
In the case of `COc1ccc(-n2nc(C#N)c3nc(C)n(-c4ccc(-c5ccccc5CN(C)C)cc4)c(=O)c32)cc1`, the Ki (Coagulation factor X [1]) is reported as 1.8 nM.
For `COc1ccc(-n2nc(C(N)=O)c3ncn(-c4ccc(-c5ccccc5S(N)(=O)=O)cc4F)c(=O)c32)cc1`, the Ki (Coagulation factor X [1]) was 1.2 nM and the 2aPTT [2] was 9.8 µM.
For `COc1ccc(-n2nc(C(F)(F)F)cc2C(=O)Nc2ccc(-c3ccccc3S(C)(=O)=O)cc2F)cc1`, the 2aPTT [2] was 104 µM.
Molecule `CN(C)Cc1nccn1-c1ccc(NC(=O)c2cc(C(F)(F)F)nn2-c2ccc3onc(N)c3c2)c(F)c1.Cl` [RAZAXABAN HYDROCHLORIDE] has a fraction unbound [13] of 0.07, a Vdss (Canis familiaris [17]) of 5.3 L/kg and a T1/2 (Canis familiaris [18]) of 3.4 h. It also gave a 2PT [8] of 2.1 µM.
